Assays:
[1] = molecular target: Voltage-dependent T-type calcium channel subunit alpha-1H (Homo sapiens) (UniProt O95180); assay: In vitro inhibitory effect on alpha-1H T-type [Ca2+] channels expressed in Xenopus oocytes at 100 uM; format: functional, cell-based; conditions: Oocyte
Summary of the method: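 Preliminary screen at 100 µM on α1H T-type Ca2+ channels expressed in Xenopus oocytes, recorded by two-electrode voltage clamp. Output is percent inhibition of current.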

[2] = molecular target: T1, Voltage-dependent T-type calcium channel subunit alpha-1G (Homo sapiens, UniProt O43497); assay: In vitro inhibition of alpha-1G T-type [Ca2+] channels expressed in HEK293 cells; format: functional, cell-based
T1 sequence (O43497 whole entry): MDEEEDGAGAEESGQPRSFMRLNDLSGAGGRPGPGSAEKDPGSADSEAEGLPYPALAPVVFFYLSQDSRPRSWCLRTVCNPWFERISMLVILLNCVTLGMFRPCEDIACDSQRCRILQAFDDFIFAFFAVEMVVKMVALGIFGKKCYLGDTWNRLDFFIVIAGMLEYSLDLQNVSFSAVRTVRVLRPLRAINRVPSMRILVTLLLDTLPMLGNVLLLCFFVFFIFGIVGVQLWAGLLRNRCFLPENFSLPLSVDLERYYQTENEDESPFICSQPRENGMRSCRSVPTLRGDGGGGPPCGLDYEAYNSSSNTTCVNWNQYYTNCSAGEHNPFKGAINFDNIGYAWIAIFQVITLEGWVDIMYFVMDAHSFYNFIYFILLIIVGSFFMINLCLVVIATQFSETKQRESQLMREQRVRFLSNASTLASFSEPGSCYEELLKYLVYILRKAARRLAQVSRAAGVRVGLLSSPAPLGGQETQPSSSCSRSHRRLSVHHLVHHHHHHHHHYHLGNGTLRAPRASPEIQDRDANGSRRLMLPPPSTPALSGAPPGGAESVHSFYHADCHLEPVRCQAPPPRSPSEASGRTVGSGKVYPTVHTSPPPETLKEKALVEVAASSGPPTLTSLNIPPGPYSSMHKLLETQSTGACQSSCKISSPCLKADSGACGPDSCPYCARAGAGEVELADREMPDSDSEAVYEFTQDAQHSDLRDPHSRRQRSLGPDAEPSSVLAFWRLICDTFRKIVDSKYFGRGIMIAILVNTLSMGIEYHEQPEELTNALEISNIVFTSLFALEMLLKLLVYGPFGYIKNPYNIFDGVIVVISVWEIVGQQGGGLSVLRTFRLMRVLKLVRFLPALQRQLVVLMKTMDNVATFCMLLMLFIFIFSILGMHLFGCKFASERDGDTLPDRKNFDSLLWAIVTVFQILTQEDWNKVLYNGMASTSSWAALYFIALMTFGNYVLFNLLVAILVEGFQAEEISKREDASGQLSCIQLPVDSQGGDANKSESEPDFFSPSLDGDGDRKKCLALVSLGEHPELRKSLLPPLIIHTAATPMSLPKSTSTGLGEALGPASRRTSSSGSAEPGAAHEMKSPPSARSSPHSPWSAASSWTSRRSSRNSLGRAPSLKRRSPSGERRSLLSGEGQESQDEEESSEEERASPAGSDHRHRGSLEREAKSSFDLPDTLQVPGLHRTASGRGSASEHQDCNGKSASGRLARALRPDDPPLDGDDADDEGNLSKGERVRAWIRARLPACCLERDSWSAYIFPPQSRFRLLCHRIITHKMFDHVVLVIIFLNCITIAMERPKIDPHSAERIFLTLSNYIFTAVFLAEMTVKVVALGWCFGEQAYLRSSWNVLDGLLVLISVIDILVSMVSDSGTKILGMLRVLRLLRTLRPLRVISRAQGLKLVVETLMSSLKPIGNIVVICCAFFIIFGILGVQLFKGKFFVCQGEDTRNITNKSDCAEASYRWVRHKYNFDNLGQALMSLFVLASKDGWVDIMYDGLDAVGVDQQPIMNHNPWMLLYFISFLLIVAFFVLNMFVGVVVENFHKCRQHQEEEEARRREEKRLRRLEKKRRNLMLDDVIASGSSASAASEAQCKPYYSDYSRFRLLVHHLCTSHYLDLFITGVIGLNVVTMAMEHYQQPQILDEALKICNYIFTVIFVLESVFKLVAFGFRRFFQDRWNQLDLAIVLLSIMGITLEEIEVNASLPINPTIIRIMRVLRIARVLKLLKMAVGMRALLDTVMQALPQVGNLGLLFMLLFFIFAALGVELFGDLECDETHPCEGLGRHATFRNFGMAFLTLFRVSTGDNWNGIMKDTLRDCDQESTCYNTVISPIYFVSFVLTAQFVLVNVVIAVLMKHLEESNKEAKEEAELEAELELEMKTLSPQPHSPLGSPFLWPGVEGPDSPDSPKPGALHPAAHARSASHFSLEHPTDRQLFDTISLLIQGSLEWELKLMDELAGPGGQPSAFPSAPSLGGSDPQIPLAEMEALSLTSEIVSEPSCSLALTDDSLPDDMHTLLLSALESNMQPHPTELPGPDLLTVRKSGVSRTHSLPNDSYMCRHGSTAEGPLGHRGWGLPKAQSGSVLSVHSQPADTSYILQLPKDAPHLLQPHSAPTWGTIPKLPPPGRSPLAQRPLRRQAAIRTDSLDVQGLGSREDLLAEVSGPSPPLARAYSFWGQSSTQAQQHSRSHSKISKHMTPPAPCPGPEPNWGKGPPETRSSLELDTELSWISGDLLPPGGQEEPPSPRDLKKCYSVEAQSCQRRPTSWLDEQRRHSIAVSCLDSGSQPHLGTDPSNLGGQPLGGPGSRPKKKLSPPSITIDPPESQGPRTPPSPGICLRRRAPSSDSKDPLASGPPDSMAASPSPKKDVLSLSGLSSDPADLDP
Summary of the method: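 α1G T-type Ca2+ currents recorded in HEK293 cells by whole-cell patch clamp. IC50 is the molar concentration giving 50% inhibition of α1G current, obtained by fitting raw data to dose–response curves.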

[3] = molecular target: T1, Voltage-dependent T-type calcium channel subunit alpha-1G; assay: Concentration of the compounds required for inhibition of HEK293 cells (alpha1G T-type); format: functional, cell-based
[4] = molecular target: Voltage-dependent N-type calcium channel subunit alpha-1B (Homo sapiens) (UniProt Q00975); assay: Inhibition of HVA N-type [Ca2+] channels of major pelvic ganglion (MPG) neurons at 10 uM; format: functional
Summary of the method: (§1)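 Major pelvic ganglion (MPG) neurons, compound at 10 µM. Percent inhibition measured for both LVA (T-type) and HVA (N-type) Ca2+ currents, as part of an ion-channel selectivity screen that also covered Na+ channels.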

[5] = Inhibition of LVA T-type [Ca2+] channels of major pelvic ganglion (MPG) neurons at 10 uM; format: functional; summary of the method: as §1
[6] = molecular target: T1, Voltage-dependent T-type calcium channel subunit alpha-1G; assay: In vitro inhibition of alpha-1G T-type [Ca2+] channels expressed in HEK293 cells at 10 uM; format: functional, cell-based
Summary of the method: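 Whole-cell patch clamp on HEK293 cells expressing α1G T-type Ca2+ channels, test compound at 10 µM. Percent inhibition of T-type current reported as mean ± SEM from repeated runs (n ≥ 3).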

Sequence of Voltage-dependent T-type calcium channel subunit alpha-1H (Homo sapiens) (O95180 whole entry): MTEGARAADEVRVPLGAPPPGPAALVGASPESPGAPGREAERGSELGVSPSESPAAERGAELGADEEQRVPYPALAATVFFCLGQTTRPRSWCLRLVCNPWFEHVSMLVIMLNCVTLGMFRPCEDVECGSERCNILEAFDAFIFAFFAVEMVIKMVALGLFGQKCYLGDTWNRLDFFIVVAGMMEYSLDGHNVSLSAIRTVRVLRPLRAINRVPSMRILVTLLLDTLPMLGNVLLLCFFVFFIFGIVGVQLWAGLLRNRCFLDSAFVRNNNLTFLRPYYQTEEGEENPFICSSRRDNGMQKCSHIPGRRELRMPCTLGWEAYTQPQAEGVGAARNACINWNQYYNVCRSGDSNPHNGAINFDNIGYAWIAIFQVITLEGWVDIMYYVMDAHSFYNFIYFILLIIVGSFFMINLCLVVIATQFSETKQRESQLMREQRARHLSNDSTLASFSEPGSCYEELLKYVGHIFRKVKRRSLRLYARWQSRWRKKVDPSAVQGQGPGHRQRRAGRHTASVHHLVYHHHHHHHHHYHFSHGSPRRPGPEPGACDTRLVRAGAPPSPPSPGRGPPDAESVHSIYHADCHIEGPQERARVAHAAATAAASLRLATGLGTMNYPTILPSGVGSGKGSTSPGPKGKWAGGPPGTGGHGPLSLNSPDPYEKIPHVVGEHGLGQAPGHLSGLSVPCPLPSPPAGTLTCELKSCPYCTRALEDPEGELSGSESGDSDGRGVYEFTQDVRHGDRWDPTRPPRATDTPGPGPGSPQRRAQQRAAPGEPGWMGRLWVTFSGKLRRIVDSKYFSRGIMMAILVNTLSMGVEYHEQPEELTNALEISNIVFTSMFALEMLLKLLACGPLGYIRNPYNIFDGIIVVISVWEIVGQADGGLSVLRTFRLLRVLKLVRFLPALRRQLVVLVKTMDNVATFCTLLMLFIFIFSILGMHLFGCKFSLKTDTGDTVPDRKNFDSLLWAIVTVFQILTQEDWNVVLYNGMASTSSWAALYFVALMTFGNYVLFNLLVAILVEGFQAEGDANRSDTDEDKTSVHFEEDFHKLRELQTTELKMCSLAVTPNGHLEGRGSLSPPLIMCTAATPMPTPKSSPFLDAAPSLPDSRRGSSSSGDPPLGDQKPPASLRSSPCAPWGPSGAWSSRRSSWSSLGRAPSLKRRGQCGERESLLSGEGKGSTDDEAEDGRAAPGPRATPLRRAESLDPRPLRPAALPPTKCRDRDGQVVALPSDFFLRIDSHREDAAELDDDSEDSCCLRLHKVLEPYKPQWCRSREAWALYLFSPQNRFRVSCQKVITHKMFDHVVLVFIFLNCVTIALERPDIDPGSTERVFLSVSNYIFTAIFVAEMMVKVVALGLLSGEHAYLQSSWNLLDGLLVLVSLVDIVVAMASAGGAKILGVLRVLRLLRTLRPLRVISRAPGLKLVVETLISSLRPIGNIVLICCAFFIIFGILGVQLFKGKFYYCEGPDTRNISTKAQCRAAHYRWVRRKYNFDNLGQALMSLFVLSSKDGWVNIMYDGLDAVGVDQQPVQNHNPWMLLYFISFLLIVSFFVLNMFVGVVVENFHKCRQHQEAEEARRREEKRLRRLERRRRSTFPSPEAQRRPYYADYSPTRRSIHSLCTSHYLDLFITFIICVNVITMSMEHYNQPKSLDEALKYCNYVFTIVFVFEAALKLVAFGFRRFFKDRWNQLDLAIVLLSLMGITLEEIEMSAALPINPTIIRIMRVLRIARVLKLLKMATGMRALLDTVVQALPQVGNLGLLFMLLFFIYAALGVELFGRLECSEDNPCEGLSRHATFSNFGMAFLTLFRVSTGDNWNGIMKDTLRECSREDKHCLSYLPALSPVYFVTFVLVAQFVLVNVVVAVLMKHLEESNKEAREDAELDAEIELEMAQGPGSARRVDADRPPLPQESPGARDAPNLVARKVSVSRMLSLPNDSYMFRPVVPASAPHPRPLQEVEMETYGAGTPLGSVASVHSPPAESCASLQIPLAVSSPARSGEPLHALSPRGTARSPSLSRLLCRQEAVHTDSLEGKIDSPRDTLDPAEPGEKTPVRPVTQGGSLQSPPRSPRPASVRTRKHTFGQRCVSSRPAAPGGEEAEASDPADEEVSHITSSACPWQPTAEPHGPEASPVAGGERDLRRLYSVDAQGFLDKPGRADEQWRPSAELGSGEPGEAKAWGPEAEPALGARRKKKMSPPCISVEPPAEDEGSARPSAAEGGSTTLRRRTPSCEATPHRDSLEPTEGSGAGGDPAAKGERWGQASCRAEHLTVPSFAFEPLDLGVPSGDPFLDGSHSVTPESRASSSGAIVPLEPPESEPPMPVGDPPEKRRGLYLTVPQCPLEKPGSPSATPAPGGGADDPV

O=C(O)CC1c2ccccc2N=C(c2ccccc2)N1c1ccccc1 (stereo unspecified)
inhibition [1]: 7.2%

COC(=O)CC1c2ccccc2N=C(c2ccccc2)N1c1ccccc1 (stereo unspecified)
inhibition [1]: 51.5%
inhibition [2]: 50%
IC50 [3]: 10.7 µM

O=C(CC1c2ccccc2N=C(N2CCCCC2)N1c1ccccc1)NCc1ccccc1 (stereo unspecified)
inhibition [1]: 77%
inhibition [4]: 12%
inhibition at 10 µM [5]: 76%
inhibition [6]: 90.1%
IC50 [3]: 0.9 µM

O=C(CC1c2ccccc2N=C(N2CCOCC2)N1c1ccccc1)OCc1ccccc1 (stereo unspecified)
inhibition [1]: 20.9%

O=C(CC1c2ccccc2N=C(N2CCCCC2)N1c1ccccc1)NCc1ccc(NS(=O)(=O)c2ccc(F)cc2)cc1 (stereo unspecified)
inhibition [1]: 80.5%
inhibition [4]: 50.8%
inhibition at 10 µM [5]: 49.6%
inhibition [6]: 89%
IC50 [3]: 0.2 µM

COC(=O)CC1c2ccccc2N=C(N2CCCCC2)N1C(C)C (stereo unspecified)
inhibition [1]: 8%

Cc1ccc(S(=O)(=O)Nc2ccc(CNC(=O)CC3c4ccccc4N=C(N4CCCCC4)N3c3ccccc3)cc2)cc1 (stereo unspecified)
inhibition [1]: 84.7%
inhibition [4]: 38.7%
inhibition at 10 µM [5]: 29%
inhibition [6]: 89.9%
IC50 [3]: 0.25 µM

CN1CCN(C2=Nc3ccccc3C(CC(=O)O)N2c2ccccc2)CC1 (stereo unspecified)
inhibition [1]: 15%

COC(=O)CC1c2ccccc2N=C(N2CCOCC2)N1c1ccccc1 (stereo unspecified)
inhibition [1]: 14%

COC(=O)CC1c2ccccc2N=C(N2CCN(C)CC2)N1C(C)C (stereo unspecified)
inhibition [1]: 0%

CN1CCN(C2=Nc3ccccc3C(CC(=O)OCc3ccccc3)N2c2ccccc2)CC1 (stereo unspecified)
inhibition [1]: 32.7%

COC(=O)CC1c2ccccc2N=C(N2CCCCC2)N1c1ccccc1 (stereo unspecified)
inhibition [1]: 11.5%
inhibition [6]: 18.3%
IC50 [3]: 27.7 µM

O=C(O)CC1c2ccccc2N=C(N2CCCCC2)N1c1ccccc1 (stereo unspecified)
inhibition [1]: 8%

O=C(CC1c2ccccc2N=C(N2CCOCC2)N1c1ccccc1)NCc1ccccc1 (stereo unspecified)
inhibition [1]: 63.8%
inhibition [6]: 40.5%
IC50 [3]: 21.6 µM

COCC(=O)O[C@]1(CCN(C)CCCc2nc3ccccc3[nH]2)CCc2cc(F)ccc2[C@@H]1C(C)C
inhibition [1]: 86%
inhibition [6]: 95.9%

O=C(CC1c2ccccc2N=C(N2CCCCC2)N1c1ccccc1)NCc1ccc([N+](=O)[O-])cc1 (stereo unspecified)
inhibition [1]: 91.9%
inhibition [4]: 32.2%
inhibition at 10 µM [5]: 37.7%
inhibition [6]: 92.3%
IC50 [3]: 2.5 µM

COC(=O)CC1c2ccccc2N=C(N2CCCCC2)N1C1CCCCC1 (stereo unspecified)
inhibition [1]: 27%

O=C(CC1c2ccccc2N=C(c2ccccc2)N1c1ccccc1)NCc1ccccc1 (stereo unspecified)
inhibition [1]: 14.8%

O=C(O)CC1c2ccccc2N=C(N2CCOCC2)N1c1ccccc1 (stereo unspecified)
inhibition [1]: 9%

COC(=O)CC1c2ccccc2N=C(N2CCN(C)CC2)N1C1CCCCC1 (stereo unspecified)
inhibition [1]: 3%

COC(=O)CC1c2ccccc2N=C(N2CCN(C)CC2)N1c1ccccc1 (stereo unspecified)
inhibition [1]: 15%

COC(=O)CC1c2ccccc2N=C(N2CCOCC2)N1C1CCCCC1 (stereo unspecified)
inhibition [1]: 12.2%

O=C(CC1c2ccccc2N=C(N2CCCCC2)N1c1ccccc1)OCc1ccccc1 (stereo unspecified)
inhibition [1]: 15.6%

COC(=O)CC1c2ccccc2N=C(N2CCOCC2)N1C(C)C (stereo unspecified)
inhibition [1]: 0%

O=C(CC1c2ccccc2N=C(c2ccccc2)N1c1ccccc1)OCc1ccccc1 (stereo unspecified)
inhibition [1]: 14.2%

Nc1ccc(CNC(=O)CC2c3ccccc3N=C(N3CCCCC3)N2c2ccccc2)cc1 (stereo unspecified)
inhibition [1]: 66.8%
inhibition [4]: 18.4%
inhibition at 10 µM [5]: 4.7%
inhibition [6]: 43.5%
IC50 [3]: 14.4 µM

CN1CCN(C2=Nc3ccccc3C(CC(=O)NCc3ccccc3)N2c2ccccc2)CC1 (stereo unspecified)
inhibition [1]: 70.3%
inhibition [6]: 29%
IC50 [3]: 35.8 µM

From ChEMBL document CHEMBL1147453, “3,4-Dihydroquinazoline derivatives as novel selective T-type Ca2+ channel blockers” (Bioorg Med Chem Lett, 2004)
